High-throughput results (PubChem)
Sampled rows, rich in hits. Any-hit rate of the full collection: about 3.5%.
MrgX1 agonist = agonists of human MrgX1 receptor, primary screen, HEK293 cells, Fluo-4 calcium flux | Mas-related G-protein coupled receptor member X1 (Homo sapiens), Q96LB2 | Fluo-4 calcium fluorescence, agonist mode; hits give high values | B-score at 10 µM | actives 0.44% (n = 310,000);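 active means calcium response B-score plate-corrected fluorescence ratio at least 3 library SD, with starting fluorescence B-score inside 5 SD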
Target sequence (Q96LB2 whole entry, looked up): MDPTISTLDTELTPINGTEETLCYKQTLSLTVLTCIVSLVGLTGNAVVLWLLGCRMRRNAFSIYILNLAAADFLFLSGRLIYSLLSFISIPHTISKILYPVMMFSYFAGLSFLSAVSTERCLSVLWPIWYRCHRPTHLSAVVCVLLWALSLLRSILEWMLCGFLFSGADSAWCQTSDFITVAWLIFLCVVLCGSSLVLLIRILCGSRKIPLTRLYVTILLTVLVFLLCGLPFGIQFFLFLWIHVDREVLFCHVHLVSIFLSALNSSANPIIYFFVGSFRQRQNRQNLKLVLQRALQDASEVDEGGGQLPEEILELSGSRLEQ
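System: HEK293 cells stably expressing human MrgX1 receptor; Dosing: test compound in the initial addition of three; Schedule: overnight plating, then 30 min 37 °C plus 30 min room-temperature dye loading; Detection: kinetic calcium dye fluorescence, Fluo-4 NW; Controls: per-plate positive and negative controls for Z′ factor.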
RGS4 inh = RGS4 inhibitors, primary screen, cell-based, HEK293 M3R inducible RGS4, calcium flux; Regulator of G-protein signaling 4 (Homo sapiens), P49798; Fluo-4 calcium flux; hits give high values; triggered by carbachol at its EC20; B-score at 10 µM; actives 0.45% (n = 310,000);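 active means B-score, a plate-corrected calcium signal, over three deviations above library mean, with baseline fluorescence within five deviations of library mean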;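 further: RGS4 expression induced by doxycycline in cells with stable M3 receptor; B-score is computed from the integrated fluorescence ratio over baseline after carbachol; higher B-score means a larger calcium signal and so more RGS4 inhibition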
Target sequence (P49798 whole entry, looked up): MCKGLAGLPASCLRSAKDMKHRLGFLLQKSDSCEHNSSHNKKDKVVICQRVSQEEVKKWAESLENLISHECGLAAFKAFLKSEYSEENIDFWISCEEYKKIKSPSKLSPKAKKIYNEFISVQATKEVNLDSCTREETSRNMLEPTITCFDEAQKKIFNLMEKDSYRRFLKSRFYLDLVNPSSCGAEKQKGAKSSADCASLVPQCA
MrgX1 antagonist = antagonists of human MrgX1 receptor, primary screen, HEK293 cells, Fluo-4 calcium flux; BAM8-22 antagonism; hits give low values; Mas-related G-protein coupled receptor member X1 (Homo sapiens), Q96LB2; actives 1.3% (n = 310,000); B-score at 10 µM;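 active means calcium-response B-score plate-corrected more than 3 library SD below zero, starting fluorescence within 5 deviations, no agonist response on first addition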;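 further: peak minus trough fluorescence over baseline after final BAM8-22 challenge near maximal dose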
RGS4 pot = RGS4 potentiators or activators, primary screen, cell-based, HEK293 M3R inducible RGS4, calcium flux. carbachol calcium flux Fluo4; hits give low values. B-score at 10 µM. actives 0.92% (n = 310,000). AID 463111, 2010;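 active means B-score of the integrated calcium signal more than 4 SD below the library mean, with starting fluorescence not abnormally high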;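 further: negative B-score means reduced calcium response which marks RGS4 activation or potentiation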
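Test system: HEK293 cells with stable M3R and inducible RGS4; also added: carbachol at ECmax as muscarinic agonist stimulus; schedule: dye loading 30 min 37 °C, buffer rest 30 min RT; technique: kinetic calcium fluorescence imaging with Fluo4-AM dye, 2 µM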
MrgX1 PAM = positive allosteric modulators of MrgX1, primary screen, HEK293 cells, Fluo-4 calcium flux; B-score at 10 µM; FDSS; hits give high values; actives 0.63% (n = 310,000); AID 588675, 2011; Mas-related G-protein coupled receptor member X1 (Homo sapiens), Q96LB2;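 active means plate-corrected calcium response at least 3 library SD above typical, normal starting fluorescence, not activating the receptor alone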;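 further: compound read alongside a low EC10 to EC30 dose of BAM8-22 agonist; peak minus trough fluorescence over baseline measured at the second addition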
MrgX1 antag conf = MrgX1 receptor antagonists, duplicate retest, confirmation, HEK293 cells, Fluo-4 calcium flux. shares compounds with MrgX1 antagonist. BAM8-22 calcium flux; hits give low values. remaining BAM8-22 calcium response % of control (hits give low values), % at 10 µM. actives 19% (n = 2,300);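 active means remaining agonist calcium response no higher than 100% minus 3 SD of agonist-only control wells, with starting fluorescence near control levels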;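 further: agonist BAM8-22 given at a near maximal EC90 to ECmax level; peak minus minimum fluorescence divided by baseline after agonist addition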
HEK293 Ca flux = nonspecific calcium signal in parental HEK293, confirmation, counter-screen for MrgX1 antagonist project, parental HEK293 cells, Fluo-4 calcium flux; Fluo-4 calcium fluorescence, FDSS; shares compounds with MrgX1 antagonist; AID 624111, 2012; actives 2% (n = 4,000); fluorescence ratio F(max-min)/F0 at 10 µM;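 active means duplicate-averaged calcium fluorescence ratio at least three times the standard deviation of buffer wells, a nonspecific response in parental cells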
HEK293 Ca counter = calcium response in parental HEK293 cells, primary screen, counter-screen for MrgX1 allosteric activator project, cell-based, Fluo-4 calcium flux, duplicate | shares compounds with MrgX1 antagonist | Fluo-4 fluorescence ratio; hits give high values | fluorescence ratio F(max-min)/F0 at 10 µM | actives 0.4% (n = 4,000) | AID 624114, 2012;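 active means calcium fluorescence ratio, averaged over duplicates, at least 3 SD of the buffer-well ratio, meaning a nonspecific response in receptor-free cells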;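 further: untransfected parental HEK293 lacking MrgX1 used as counterscreen for MrgX1 allosteric activators; fluorescence change taken during the second addition on a kinetic imager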
HEK293 Ca cntr2 = calcium response in parental HEK293 cells, primary screen, counter-screen for MrgX1 agonist project, cell-based, Fluo-4 calcium flux, duplicate, agonist mode | actives 8.7% (n = 4,000) | fluorescence ratio F(max-min)/F0 at 10 µM | Fluo-4 calcium fluorescence (FDSS); hits give high values | shares compounds with MrgX1 antagonist | AID 624115, 2012;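 active means calcium fluorescence ratio at least three times the spread of buffer wells, meaning a non-specific response in parental cells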
Numbers without * were called inactive; i = inactive; x = not tested or not shown; ! = a repeat was not active.

SMILES	MrgX1 agonist	RGS4 inh	MrgX1 antagonist	RGS4 pot	MrgX1 PAM	MrgX1 antag conf	HEK293 Ca flux	HEK293 Ca counter	HEK293 Ca cntr2
COc1ccc(C)cc1NC(=O)c1nnn(Cc2cc(C)ccc2C)c1N	i	i	-5.2*	i	i	i	i	i	i
CCOC(=O)c1sc2nc(C)nc(NCc3ccc(F)cc3)c2c1C	i	i	i	i	i	x	x	x	x
O=[N+]([O-])c1cccc(-c2n[nH]c(=S)n2Cc2ccccc2)c1	i	i	-17*	i	i	i	i	i	i
Cc1cc(OC(=O)c2cc(Br)ccc2Cl)c([N+](=O)[O-])c(=O)[nH]1	i	i	i	i	i	x	x	x	x
Cc1ccc(NC(=O)CC2=NC(=O)C(CC(=O)Nc3ccccc3F)S2)cc1 (centres undefined)	i	i	-4.9*	i	i	i	i	i	i
COc1ccc(NC(=O)CSc2ccccn2)cc1OC	i	i	-4.8*	i	i	i	i	i	i
Cc1ccc(NS(=O)(=O)c2ccc(N3C(=O)CCC3=O)cc2)cc1	i	i	-5.4*	i	i	i	i	i	i
CCCN1CCN(CCCNC(=O)c2cc3c(=O)oc4ccc(C)cc4c3s2)CC1	i	i	i	i	i	x	x	x	x
O=[N+]([O-])c1cc2c(cc1CN1CCN(CCOCCO)CC1)OCO2	i	i	i	i	i	x	x	x	x
Cc1ccc(C)c(NC(=S)NCCSc2ccc(Cl)cc2)c1	i	i	i	i	i	x	x	x	x
Cc1ccc(-c2nc(CSCC(=O)N3CCCC3)c(C)o2)cc1	i	i	i	i	i	x	x	x	x
CCN(CCCc1ccccc1)CCCc1ccccc1	i	i	i	i	i	x	x	x	x
C=CCNC(=O)c1cc(C(=O)C(C)c2ncc(C(F)(F)F)cc2Cl)c[nH]1 (centres undefined)	i	i	i	i	i	x	x	x	x
O=c1cc(Cc2ccccc2)[nH]c(=S)[nH]1	i	i	-5*	i	i	i	i	i	i
Cc1ccc(NC(=O)c2cccs2)cc1NC(=O)c1cccnc1	i	i	i	i	i	x	x	x	x
O=C(/C=C/c1ccc(Br)cc1)c1ccco1	i	i	i	i	i	x	x	x	x
COc1ccccc1NC(=O)Cc1noc(CSc2nnc(N)s2)n1	i	i	-7.7*	i	i	i	i	i	i
O=C(CN(c1ccc(F)cc1)S(=O)(=O)c1ccccc1)N1CCOCC1	i	i	i	i	i	x	x	x	x
FC(F)(F)c1cccc(Cc2noc(CN3C[C@@H]4CCC[C@H]3C4)n2)c1	i	i	i	i	i	x	x	x	x
C=CCNC(=O)c1ccc(C(=O)c2ccccc2)cc1	i	i	i	i	i	x	x	x	x
Brc1cccc(-c2nnc3n2CCCCC3)c1	i	i	i	i	i	x	x	x	x
CC(=O)Cn1cnc2scc(-c3ccc(C)c(C)c3)c2c1=O	i	i	i	i	i	x	x	x	x
CN(CCO)c1c2c(nc3cc(-c4cccc(F)c4)nn13)CCCC2	i	i	-9.6*	i	i	i	i	i	i
O=C(Nc1cccc(Cl)c1)C1CCCCC1	i	x	-5.4*	x	i	i	i	i	i
CCOc1ccc(-n2nc3c(SCCN4CCCC4)nnc(C)c3c2C)cc1	i	i	-4.7*	i	i	i	i	i	i
SMILES	MrgX1 agonist	RGS4 inh	MrgX1 antagonist	RGS4 pot	MrgX1 PAM	MrgX1 antag conf	HEK293 Ca flux	HEK293 Ca counter	HEK293 Ca cntr2
COc1ccc(C2N(c3ccc(F)cc3)C(=O)C3CCCN32)cc1 (centres undefined)	i	i	-6.3*	i	i	i	i	i	i
O=C(OCCN1CCOCC1)c1ccccc1Cl	i	i	i	i	i	x	x	x	x
Nc1c(C(=O)NC2CCCC2)sc2nc(-c3cccs3)ccc12	i	i	-4.7*	i	i	i	i	i	i
CCOC(=O)CC1C(=O)NCCN1S(=O)(=O)c1ccc(Cl)cc1Cl (centres undefined)	i	i	-6.9*	i	i	i	i	i	i
COc1ccc(N2C(=O)CCC(C(=O)N3CCCCC3)C2c2ccc(F)cc2)cc1 (centres undefined)	i	i	i	i	i	x	x	x	x
Fc1ccc(CN2CCSCC2)cc1F	i	i	-4.5*	i	i	i	i	i	i
O=c1cc(C(F)(F)F)[nH]c2ccc(C(F)(F)F)cc12	i	i	-4.7*	i	i	i	i	i	i
CC(=O)Nc1ccc(S(=O)(=O)Nc2nc3nc(-c4ccccc4)cc(-c4ccccc4)n3n2)cc1	i	i	-6.4*	i	i	81%*	i	i	i
O=[N+]([O-])c1ccc(Cl)cc1NCCCN1CCOCC1	i	i	i	i	i	x	x	x	x
COc1ccc(CCNC(=O)CSc2nnc3ccc(-c4ccccn4)nn23)cc1	i	i	i	i	i	x	x	x	x
CC(C)(C)N1C(=O)c2ccc(C(=O)Nc3ccc(O)cc3)cc2C1=O	i	i	i	i	i	x	x	x	x
CCOC(=O)CN1C(=O)S/C(=C/c2ccc(OCc3ccc(C(=O)O)cc3)cc2)C1=O	i	i	i	i	i	x	x	x	x
